{
  "source": "paper PMC4659844",
  "about": "(Clinical Drug Investigation, 2015)",
  "key": {"[1]": {"type": "in vivo, human", "settings": "for percentage of total exposure (AUC0–∞) after 7 days / percentage of total exposure (AUC0–∞) after 14 days: based on mean partial AUCs"}, "[2]": {"test_system": "healthy Japanese subjects", "assay": "Safety and tolerability", "type": "in vivo, human", "outline": "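Double-blind, placebo-controlled single 30-min IV infusion (300 ml, in 5 % dextrose with sterile water) of test compound or placebo. Groups: 500 mg, 5 active/1 placebo; 1000 mg, 10 active/2 placebo. Safety was assessed by physical examination, chemistry, hematology, urinalysis, heart rate, blood pressure, respiratory rate, oral temperature, and monitoring of concomitant medications and adverse events, queried on all study days with non-leading questions.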"}, "[3]": {"settings": "cited from earlier work"}, "cytochrome P450 (CYP)": {"test_system": "cytochrome P450 (CYP)", "settings": "background statement, no reference given; cited from earlier work"}, "QTc": {"test_system": "QTc", "settings": "cited from earlier work"}, "[4]": {"settings": "500 mg and 1000 mg single IV infusion, range of the two dose means"}, "[5]": {"settings": "500 mg single IV infusion, healthy Japanese subjects, range of subjects, n = 5"}, "[6]": {"settings": "1000 mg single IV infusion, healthy Japanese subjects, range of subjects, n = 10"}},
  "note": "Read-outs that look alike come from different tables or passages of the source.",
  "data": [
    {"smiles": "CN[C@H]1C(=O)N[C@@H]2Cc3ccc(cc3)Oc3cc4cc(c3O[C@@H]3O[C@H](C(=O)O)[C@@H](O)[C@H](O)[C@H]3NC(=O)CCCCCCCCC(C)C)Oc3ccc(cc3Cl)[C@@H](O)[C@@H]3NC(=O)[C@H](NC(=O)[C@@H]4NC(=O)[C@@H](NC2=O)c2cc(cc(O)c2Cl)Oc2cc1ccc2O)c1ccc(O)c(c1)-c1c(O[C@H]2O[C@H](CO)[C@@H](O)[C@H](O)[C@@H]2O)cc(O)cc1[C@@H](C(=O)NCCCN(C)C)NC3=O", "note": "[Dalbavancin]", "values": [
      {"measurement": "mean CL across two dose concentrations", "setting": "[1]; [4]", "value": "40.5 to 42.2", "unit": "mL/h"},
      {"measurement": "mean Vd across two dose concentrations", "setting": "[1]; [4]", "value": "11,301 to 12,182 ml"},
      {"measurement": "percentage of total exposure (AUC0–∞) after 7 days", "setting": "[1]; 500 mg single IV infusion", "value": "approximately 47%"},
      {"measurement": "percentage of total exposure (AUC0–∞) after 14 days", "setting": "[1]; 500 mg single IV infusion", "value": "~70", "unit": "%"},
      {"measurement": "mean AUC%extrap (percentage of AUC0–∞ obtained by extrapolation)", "setting": "[1]; 500 mg single IV infusion, healthy Japanese subjects", "value": 9.83, "unit": "%"},
      {"measurement": "Vd, range", "setting": "[1]; [5]", "value": "11,412–14,205 ml"},
      {"measurement": "terminal phase t1/2, range", "setting": "[1]; [5]", "value": "182 to 240", "unit": "h"},
      {"measurement": "percentage of total exposure (AUC0–∞) after 7 days", "setting": "[1]; 1000 mg single IV infusion", "value": "approximately 49%"},
      {"measurement": "percentage of total exposure (AUC0–∞) after 14 days", "setting": "[1]; 1000 mg single IV infusion", "value": "~73", "unit": "%"},
      {"measurement": "mean AUC%extrap (percentage of AUC0–∞ obtained by extrapolation)", "setting": "[1]; 1000 mg single IV infusion, healthy Japanese subjects", "value": 8.34, "unit": "%"},
      {"measurement": "CL, range", "setting": "[1]; [6]", "value": "34.8 to 45.8", "unit": "mL/h"},
      {"measurement": "Vd, range", "setting": "[1]; [6]", "value": "8999–13,691 ml"},
      {"measurement": "terminal phase t1/2, range", "setting": "[1]; [6]", "value": "162 to 220", "unit": "h"},
      {"measurement": "tolerability", "setting": "[2]; 500 mg and 1000 mg as single 30-min infusions, healthy Japanese subjects", "value": "well tolerated"},
      {"measurement": "serious adverse events, deaths, discontinuations due to a TEAE", "setting": "[2]; 500 mg and 1000 mg single IV infusion, healthy Japanese subjects", "value": "no serious adverse event occurred"},
      {"measurement": "investigator-assessed relation of dizziness to study medication", "setting": "[2]; 500 mg dose group", "value": "unlikely to be related"},
      {"measurement": "investigator-assessed relation of dyspepsia to study medication", "setting": "[2]; 500 mg dose group", "value": "not related"},
      {"measurement": "investigator-assessed relation of rash and diarrhea to study medication", "setting": "[2]; 1000 mg dose group", "value": "possibly related"},
      {"measurement": "subjects with at least one TEAE, percentage", "setting": "[2]; Dalbavancin 500 mg single IV infusion, N = 5", "value": 40, "unit": "%"},
      {"measurement": "subjects with at least one TEAE, percentage", "setting": "[2]; Dalbavancin 1000 mg single IV infusion, N = 10", "value": 30, "unit": "%"},
      {"measurement": "clinical laboratory values (chemistry, hematology, urinalysis)", "setting": "[2]; any dose group, change from baseline", "value": "No clinically relevant, abnormal laboratory values were reported"},
      {"measurement": "intensity of TEAEs", "setting": "[2]; subjects receiving dalbavancin in both dose groups (500 mg, 1000 mg)", "value": "mild intensity"},
      {"measurement": "terminal half-life (t1/2)", "setting": "[3]", "value": 2, "unit": "weeks"},
      {"measurement": "terminal t1/2", "setting": "[3]; studies with follow-up periods as long as 70 days", "value": "≤ 372", "unit": "h"},
      {"measurement": "CYP oxidative metabolism", "setting": "cytochrome P450 (CYP)", "value": "does not undergo cytochrome P450 (CYP) oxidative metabolism"},
      {"measurement": "substrate, inhibitor or inducer of CYP isozymes", "setting": "cytochrome P450 (CYP)", "value": "is not a substrate, inhibitor or inducer of any known CYP-isozyme"},
      {"measurement": "QTc prolongation", "setting": "QTc", "value": "no evidence of QTc prolongation"}
    ]}
  ]
}
